Test results reported in ChEMBL document CHEMBL1154123, “Targeted isolation and structure elucidation of stilbene glycosides from the bark of Lysidice brevicalyx Wei guided by biological and chemical screening” (J Nat Prod, 2008).

Assays:
[1] = Antioxidant activity against ferrous ion-induced lipid peroxidation in liver microsomes assessed as inhibition rate at 10 uM by TBA method in presence of cysteine; type: functional; set-up: scale not given: the % may be the effect or the level left; details: Microsome
How it was run: (§1)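 Liver microsomal protein (1.0 mg in 1 mL 0.1 M PBS, pH 7.4) incubated with […] cysteine and test sample at 37 °C for 15 min; peroxidation initiated with 0.05 mM FeSO4. Stopped with 20% trichloroacetic acid, centrifuged, supernatant heated with 0.67% TBA 10 min at 100 °C. MDA read at 532 nm; inhibition rate calculated against Fe2+-cysteine and solvent-only controls. Vitamin E positive control.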

[2] = Antioxidant activity against ferrous ion-induced lipid peroxidation in liver microsomes assessed as inhibition rate at 100 uM by TBA method in presence of cysteine; type: functional; set-up: scale not given: the % may be the effect or the level left; details: Microsome; how it was run: as §1

SMILES	Activity [1] [%]	Activity [2] [%]
C[C@@H]1O[C@@H](O[C@H]2[C@H](Oc3cc(O)cc(/C=C/c4ccc(O)cc4)c3)O[C@H](CO)[C@@H](O)[C@@H]2O)[C@H](O)[C@H](O)[C@H]1O	9	39
C[C@@H]1O[C@@H](OC[C@H]2O[C@@H](Oc3cc(O)cc(/C=C/c4ccc(O)cc4)c3)[C@H](O)[C@@H](O)[C@@H]2O)[C@H](O)[C@H](O)[C@H]1O	11	31
C[C@@H]1O[C@@H](O[C@H]2[C@H](Oc3cc(O)cc(/C=C\c4ccc(O)cc4)c3)O[C@H](CO)[C@@H](O)[C@@H]2O)[C@H](O)[C@H](O)[C@H]1O	11	10
COc1ccc(CCN(C)CCCC(C#N)(c2ccc(OC)c(OC)c2)C(C)C)cc1OC (configuration not stated)	33	81
Oc1ccc(/C=C/c2cc(O)cc(O[C@@H]3O[C@H](CO[C@@H]4OC[C@@H](O)[C@H](O)[C@H]4O)[C@@H](O)[C@H](O)[C@H]3O)c2)cc1	4	21
OC[C@H]1O[C@@H](Oc2cc(O)cc(/C=C/c3ccc(O)cc3)c2)[C@H](O)[C@@H](O)[C@@H]1O	29	100
OC[C@H]1O[C@@H](O[C@H]2[C@H](Oc3cc(O)cc(/C=C/c4ccc(O)cc4)c3)OC[C@@H](O)[C@@H]2O)[C@H](O)[C@@H](O)[C@@H]1O	5	29
C[C@@H]1O[C@@H](OC[C@H]2O[C@@H](Oc3cc(O)cc(/C=C\c4ccc(O)cc4)c3)[C@H](O)[C@@H](O)[C@@H]2O)[C@H](O)[C@H](O)[C@H]1O	0	15
C[C@@H]1O[C@@H](O[C@H]2[C@H](Oc3cc(O)cc(/C=C/c4ccc(O)cc4)c3)OC[C@@H](O)[C@@H]2O)[C@H](O)[C@H](O)[C@H]1O	6	67
C[C@@H]1O[C@@H](OC[C@H]2O[C@@H](Oc3cc(O)cc(/C=C/c4ccc(O)cc4)c3)[C@H](O[C@@H]3O[C@@H](C)[C@H](O)[C@@H](O)[C@H]3O)[C@@H](O)[C@@H]2O)[C@H](O)[C@H](O)[C@H]1O	5	39
C[C@@H]1O[C@@H](OC[C@H]2O[C@@H](Oc3cc(O)cc(/C=C\c4ccc(O)cc4)c3)[C@H](O[C@@H]3O[C@@H](C)[C@H](O)[C@@H](O)[C@H]3O)[C@@H](O)[C@@H]2O)[C@H](O)[C@H](O)[C@H]1O	8	25
